From ChEMBL document CHEMBL4673255, “Acylated 1H-1,2,4-Triazol-5-amines Targeting Human Coagulation Factor XIIa and Thrombin: Conventional and Microscale Synthesis, Anticoagulant Properties, and Mechanism of Action” (J Med Chem, 2020) come the findings set out here.

Activity calls are given as the source filed them. No cut-off for these calls is given here.

Series [1] has as its target T1, Coagulation factor X (Homo sapiens, UniProt P00742). Nature of the series: Inhibition of human coagulation factor Xa using Boc-Ile-Glu-Gly-Arg-AMC as fluorogenic substrate measured at 1 min interval for 1 hr by fluorometric assay.
For series [2], the system named is CCF-STTG1. In words: Cytotoxicity against human CCF-STTG1 cells assessed as reduction in cell viability at 100 uM incubated for 48 hrs by alamar blue assay relative to control. Format: cell-based. To be noted: ccf-sttg1, 48 h.
Series [3] addresses T2, Coagulation factor XII (Homo sapiens) (UniProt P00748).
T2 sequence (whole entry): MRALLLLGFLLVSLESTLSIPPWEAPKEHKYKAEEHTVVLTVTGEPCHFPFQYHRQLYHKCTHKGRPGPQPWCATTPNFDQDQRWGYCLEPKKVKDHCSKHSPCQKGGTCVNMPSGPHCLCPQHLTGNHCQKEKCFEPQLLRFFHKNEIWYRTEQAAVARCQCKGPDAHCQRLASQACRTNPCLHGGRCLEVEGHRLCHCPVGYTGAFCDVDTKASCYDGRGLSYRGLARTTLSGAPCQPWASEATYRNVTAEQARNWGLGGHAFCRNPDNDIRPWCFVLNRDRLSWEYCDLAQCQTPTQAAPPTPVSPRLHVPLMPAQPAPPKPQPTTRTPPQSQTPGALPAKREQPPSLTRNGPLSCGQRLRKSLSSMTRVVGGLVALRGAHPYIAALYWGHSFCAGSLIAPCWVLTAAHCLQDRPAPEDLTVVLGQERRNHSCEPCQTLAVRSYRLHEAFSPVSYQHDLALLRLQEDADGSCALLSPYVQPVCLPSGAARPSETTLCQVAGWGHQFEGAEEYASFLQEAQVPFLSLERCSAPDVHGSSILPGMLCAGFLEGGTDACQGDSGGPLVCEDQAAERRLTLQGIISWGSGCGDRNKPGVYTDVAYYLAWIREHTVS
In words: Binding affinity to human plasma coagulation factor XIIA assessed as compound-adduct formation by measuring change in molecular mass at molar ratio of 1:20 measured after 4 mins by SEC/ESI-TOF mass spectra analysis. In kind it is cell-free. A digest of the protocol:
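β-FXIIa incubated with inhibitor at a 1:20 molar ratio, then size-exclusion chromatography coupled to ESI-MS to measure the mass of enzyme–inhibitor complexes. Further runs checked complex stability to probe reversibility.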

Series [4] relates to Plasma. Nature of the series: Antiplatelet activity in […] assessed as inhibition of TRAP6-induced platelet aggregation at 0.1 to 10 uM by light transmission aggregometry. In kind it is functional. Particulars: Homo sapiens, dose 0.1-10 µM.
Series [5] deals with T1, Coagulation factor X. In words: Inhibition of human coagulation factor Xa using Boc-Ile-Glu-Gly-Arg-AMC as fluorogenic substrate at 5 uM measured at 1 min interval for 1 hr by fluorometric assay relative to control.
Series [6] deals with Plasma. Nature of the series: Antiplatelet activity in human platelet-rich plasma assessed as inhibition of MDA-MB-231 induced platelet activation by measuring reduction in ATP release preincubated for 20 mins followed by tumor cell addition and measured after 30 mins by luciferin-based luminescence assay. In kind it is functional, cell-free. To be noted: time 50.0 min. A digest of the protocol: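 Platelet activation measured as dense-granule ATP release by firefly luciferase bioluminescence. Compound-treated platelets were activated with MDA-MB-231 cells, thrombin or TRAP-6. TRAP-6-induced signal was set as 100%. Triplicate, mean ± SD.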

T1 sequence (P00742 41-179 limits assumed): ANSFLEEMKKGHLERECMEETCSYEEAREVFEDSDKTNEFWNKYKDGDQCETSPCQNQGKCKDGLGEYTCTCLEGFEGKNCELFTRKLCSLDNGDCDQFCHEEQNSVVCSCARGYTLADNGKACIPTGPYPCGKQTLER
T1 sequence (P00742 235-488 limits assumed): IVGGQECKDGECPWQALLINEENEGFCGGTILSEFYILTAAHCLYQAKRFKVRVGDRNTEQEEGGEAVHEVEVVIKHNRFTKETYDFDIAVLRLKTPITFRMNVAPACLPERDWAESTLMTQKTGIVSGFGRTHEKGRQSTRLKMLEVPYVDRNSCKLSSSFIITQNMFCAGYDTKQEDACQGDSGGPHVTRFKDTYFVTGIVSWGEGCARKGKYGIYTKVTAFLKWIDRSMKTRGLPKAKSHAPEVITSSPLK

With `Nc1nc(-c2ccccn2)nn1C(=O)c1cccc2ccccc12`, in series [1], the IC50 is > 5 µM.
Regarding `Nc1nc(-c2ccccn2)nn1C(=O)c1ccc2ccccc2c1`, the Activity was 36% in series [2] and 154 Da in series [3]. Further, in series [4], the inhibition result is “inactive”. Moreover, the values for the inhibition in series [5] and in series [6] were 48% and “Dose-dependent effect”, respectively.
